High-throughput results: PubChem BioAssay, several laboratories
Compounds with a hit are over-represented: about 3.4% of the library has one in this group of screens.
TRPML3 agonist: human mucolipin-3 channel agonism. 220,000 compounds, 0.29% hits. AID 1448. HEK293 TRPML3-YFP, Fluo-8 calcium fluorescence; 100% = the carbachol control signal. Q8TDD5. activation, % at 3 µM;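 active = activation above its plate's cutoff, the mean activation of the plate's test wells plus 3 SD, cut at about 12% in these data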;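 note: 0% = DMSO only wells and 100% = carbachol wells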
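system = HEK293 cells stably carrying human TRPML3-YFP | doses = one concentration, 3 µM nominal, 0.3% DMSO | timing = dye loading 1 h 37 °C then 30 min ambient, 125 s read | detection = Fluo-8 calcium dye fluorescence, ex 470-495, em 515-575 nm | benchmarks = high control carbachol 87 µM, low control DMSO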
TRPN1 ag: agonists of zebrafish TRPN1 channel. HEK293 zebrafish TRPN1-YFP, Fluo-8 calcium fluorescence; 100% = response to 87 µM carbachol. activation, % at 3 µM. 220,000 compounds, 0.18% hits;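 active = activation above its plate's cutoff, the mean activation of test wells on that plate plus 3 SD, cut at about 19% in these data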;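 note: 0% = DMSO alone and 100% = 87 µM carbachol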
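Control set: carbachol 87 µM as high control, DMSO as low control; system: HEK293 stable line with zebrafish TRPN1-YFP; read-out: % activation versus carbachol response; detection: intracellular calcium fluorescence with Fluo-8; doses: single test compound dose, 3 µM nominal, 0.3% DMSO; schedule: dye 1 h 37 °C plus 30 min RT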
LANA-H2A inh: blocks KSHV LANA binding to histone H2A/H2B; Q9QR71; inhibition, % (no concentration beside the values); cell-free LANA-H2A/H2B peptide, fluorescence polarization; AID 2629; 320,000 compounds, 0.6% hits; in the data active = inhibition mostly above about 10%, no sharp cut-off; inactive = mostly below about 6.7%
GPR7 antagonist: human neuropeptides B/W receptor 1 antagonism; inhibition, % at 4.4 µM; AID 1861; P48145; GPR7-expressing cells, fluorescence antagonist assay; 290,000 compounds, 1.1% hits; in the data active = inhibition above about 16%, passing the limit was not always enough;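 note: cells stimulated with the agonist NPW; 0% = agonist with vehicle and 100% = vehicle without agonist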
TAAR1 antagonist: antagonists of human TAAR1 | Q96RJ0 | CHO RD-HGA16 TAAR1, Fluo-8 calcium fluorescence, antagonist | inhibition, % at 3 µM | 360,000 compounds, 1.5% hits | AID 624466;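 active = inhibition above a per-plate cutoff, the mean inhibition of test compounds on that plate plus 3 SD, cut at about 49% in these data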;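 note: 0% = DMSO plus EC80 beta-PEA response and 100% = DMSO alone without agonist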
Target sequence (Q96RJ0 whole entry, looked up): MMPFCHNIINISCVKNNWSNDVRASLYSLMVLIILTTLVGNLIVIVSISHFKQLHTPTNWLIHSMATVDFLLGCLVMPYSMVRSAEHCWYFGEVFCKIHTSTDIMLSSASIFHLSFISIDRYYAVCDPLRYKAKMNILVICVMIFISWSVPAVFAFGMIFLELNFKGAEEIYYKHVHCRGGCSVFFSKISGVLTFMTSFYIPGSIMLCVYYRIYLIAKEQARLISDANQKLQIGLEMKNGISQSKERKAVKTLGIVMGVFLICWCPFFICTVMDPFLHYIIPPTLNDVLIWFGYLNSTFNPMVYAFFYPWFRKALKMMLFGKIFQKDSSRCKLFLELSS
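Assay system: CHO-derived RD-HGA16 cells stably expressing human TAAR1 plus Gα16. Timing: 140 s kinetic read after compound, 140 s after agonist. Technique: kinetic Fluo-8 calcium fluorescence measurement. Measure: % inhibition of agonist calcium response.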
TAAR1 agonist: agonists of human TAAR1; Q96RJ0; CHO RD-HGA16 TAAR1, Fluo-8 calcium fluorescence; vehicle wells 0%, saturating PEA agonist 100%; activation, % at 3 µM; 360,000 compounds, 0.99% hits; AID 624467;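 active = activation above the mean activation of all test compounds in the run plus 3 SD, cut at about 38% in these data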
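Assay system – CHO-derived RD-HGA16 cells with stable Gα16 and human TAAR1 · Compound dosing – one-point dosing at 3 µM (nominal) · Incubation – 17-24 h seeding, 75 min 37 °C dye, 30 min RT · Measured by – kinetic Fluo-8 calcium fluorescence · Control set – DMSO vehicle as 0%, PEA at EC100 as 100% · Repeats – single well for each compound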
TAAR1 nonsel count: nonselective antagonism, TAAR1 counter-screen. shares compounds with TAAR1 antagonist. counterscreen cell line, calcium fluorescence, antagonist mode. inhibition, % at 3 µM. 2,400 compounds, 77% hits; in the data active = inhibition above about 22%;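 note: CHO-Ga16 host cells stimulated with ATP at an EC80 level; 0% = agonist EC80 plus vehicle and 100% = vehicle without agonist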
TAAR1 antag conf: human TAAR1 antagonism, confirmed; shares compounds with TAAR1 antagonist; TAAR1-expressing cells, fluorescence antagonist read-out; inhibition, % at 3 µM; 2,400 compounds, 40% hits; AID 651785; in the data active = inhibition above about 49%;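 note: CHO-Ga16 host cells challenged with agonist PEA near its EC80; 0% = agonist at EC80 plus vehicle and 100% = vehicle with no agonist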
Ga16 ag counter: nonselective Ga16 agonism, counter-screen; shares compounds with TAAR1 antagonist; Ga16-expressing cells, calcium fluorescence, agonist counterscreen; activation, % at 3 µM; 2,400 compounds, 18% hits; in the data active = activation above about 12%;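 note: 0% = vehicle wells and 100% = saturating stimulus response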
TAAR1 ag counter: counter-screen for human TAAR1 antagonists: TAAR1 agonists. shares compounds with TAAR1 antagonist. 2,400 compounds, 2% hits. activation, % at 3 µM. AID 651955. hTAAR1 cell line, fluorescence activation, agonist mode; in the data active = activation above about 37%;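 note: CHO cells stably expressing TAAR1 with calcium dye readout; 0% = DMSO vehicle and 100% = full agonist response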
* = called active by the depositor; i = inactive; . = no result shown.

SMILES | TRPML3 agonist | TRPN1 ag | LANA-H2A inh | GPR7 antagonist | TAAR1 antagonist | TAAR1 agonist | TAAR1 nonsel count | TAAR1 antag conf | Ga16 ag counter | TAAR1 ag counter
Cc1cccc(NS(=O)(=O)c2cn(C)c(=O)n(C)c2=O)c1C | . | . | -10 | -10 | -8 | 0 | . | . | . | .
COc1ccccc1-c1cc2c(c3c1ccn3C)C1CCC2C1 (stereo not given) | . | . | . | . | -6 | -3 | . | . | . | .
COc1cc(OC)c2c(N)c(C#N)c(C(F)(F)C(F)(F)F)nc2c1 | 0 | 0 | 0 | -22 | -14 | 3 | . | . | . | .
COc1ccc(-c2nc3c(c(=O)n(C)c(=O)n3C)n2CC2CC(c3ccccc3)=NO2)cc1OC (stereo not given) | 1 | 2 | 9 | -12 | 62* | 25 | 30* | 50* | 10 | 11
CCN(CC(=O)NCc1ccc(Cl)cc1)S(=O)(=O)c1ccc(NC(C)=O)cc1 | 0 | 3 | -1 | 9 | 78* | 19 | 21 | 47 | 9 | 11
COc1ccc(S(=O)(=O)N2CCCCC2)cc1N(C)S(=O)(=O)c1ccccc1 | . | . | -5 | 9 | -23 | 0 | . | . | . | .
Nc1nonc1-n1nnc(C(=O)N/N=C/c2ccc(F)cc2)c1-c1ccc2c(c1)OCO2 | . | . | 3 | -6 | -24 | 12 | . | . | . | .
CN(C1CCCCC1)S(=O)(=O)c1ccc(S(=O)(=O)N(CC(=O)Nc2ccccc2)C2CC2)cc1 | 0 | 0 | -7 | -2 | 58* | 5 | 26* | 41 | 9 | 10
CCN(CC(=O)Nc1ccc(NC(C)=O)cc1)C(=O)c1cc(-c2ccccc2)nn1-c1ccccc1 | . | . | -2 | . | -10 | 8 | . | . | . | .
O=C(NCc1ccccc1)C(c1ccccc1)N(Cc1ccc2c(c1)OCO2)C(=O)Cc1cccs1 (stereo not given) | -1 | -2 | 3 | -12 | 80* | 10 | 40* | 59* | 12* | 8
CCN(C[C@H]1N[C@@](CC)(C(=O)OC)[C@H]2C(=O)N(Cc3ccccc3)C(=O)[C@@H]12)S(=O)(=O)c1ccc(-c2ccccc2)cc1 | . | . | -1 | . | 25 | 1 | . | . | . | .
Cc1ccc2nc(NC(=O)C3CCN(S(=O)(=O)c4cccc5nsnc45)CC3)sc2c1 | 1 | 2 | -3 | -9 | 65* | 16 | 33* | 45 | 10 | 7
NC(N)=NS(=O)(=O)c1ccc(NC(=S)NC(=O)c2ccccc2)cc1 | 0 | 3 | 5 | 4 | 2 | -1 | . | . | . | .
CCC(C)NC(=O)C1CCN(S(=O)(=O)c2ccc3[nH]c(=O)ccc3c2)CC1 (stereo not given) | . | . | -4 | 3 | -23 | 4 | . | . | . | .
O=C(N=Nc1c(O)[nH]c2ccccc12)c1cc(-c2ccc(F)cc2)n[nH]1 | 1 | 0 | 6 | -4 | 65* | 4 | 14 | 15 | 2 | 0
CN(C)S(=O)(=O)c1cccc(NC(=O)c2c[nH]c3ccccc23)c1 | . | . | -1 | -10 | 56* | 34 | 24* | 61* | 10 | 54*
C[C@@H]1CN([C@@H](C)CO)C(=O)CCCn2cc(nn2)CO[C@H]1CN(C)C(=O)Nc1cccc(C(F)(F)F)c1 | . | . | . | . | -1 | 7 | . | . | . | .
O=C(CN(c1ccc2c(c1)OCCO2)S(=O)(=O)c1ccccc1)NCc1ccc(Cl)cc1 | 0 | 2 | 3 | -2 | 75* | 14 | 26* | 62* | 9 | 12
